# High-throughput results (PubChem)
# In the library only some 1.8% were active in any assay of this set; here they are far more common.
# AI-2 QS modul – Vibrio harveyi AI-2 quorum sensing modulators, primary screen, JMH597 strain, luminescence/OD600 ratio. Vibrio harveyi JMH597 AI-2 luminescence/OD600 ratio, 9 h; stronger effect = lower value; strain lacks LuxN and CqsS sensors; 0 = neutral-control median. activity change, % at 7.5 µM. 0.4% of 300,000 active; in the data active = activity change below about -75%, passing the limit was not always enough;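 also: luminescence divided by OD600 gain over 9 h not by final OD600 alone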
# MC4R ag barr – MC4R agonists recruiting beta-arrestin, primary screen, cell-based, luminescence, agonist arm of biased-ligand search. Melanocortin receptor 4 (Homo sapiens), P32245. U2OS MC4R beta-arrestin complementation; percent of melanotan II response, DMSO zero. activation, % at 8.9 µM. 0.98% of 360,000 active. AID 540308, 2011;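 active = activation above a per-plate cutoff, the mean activation of sample wells on that plate plus 3 SD, cut at about 8% in these data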
# Target sequence (P32245 whole entry, looked up): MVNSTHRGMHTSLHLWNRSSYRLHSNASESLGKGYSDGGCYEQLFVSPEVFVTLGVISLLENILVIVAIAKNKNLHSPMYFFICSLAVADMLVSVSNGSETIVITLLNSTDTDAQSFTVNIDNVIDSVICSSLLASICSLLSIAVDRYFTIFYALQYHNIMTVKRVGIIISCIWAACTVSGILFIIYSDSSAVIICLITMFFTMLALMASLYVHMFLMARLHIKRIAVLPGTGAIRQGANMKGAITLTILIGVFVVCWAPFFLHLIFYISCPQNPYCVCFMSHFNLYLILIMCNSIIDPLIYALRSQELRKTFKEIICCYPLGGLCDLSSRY
# NTR1 ag – agonists of human NTR1, primary screen, imaging, U2OS cells, beta-arrestin-GFP, high content | Neurotensin receptor type 1 (Homo sapiens), P30989 | NTR1-U2OS beta-arrestin-GFP spot imaging, agonist mode | activation, % at 20 µM | 0.17% of 330,000 active | AID 493036, 2011;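 active = activation at or above 40% of the spot to cytoplasm intensity ratio, with at least 20 cells analyzed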
# MC4R antag cAMP – MC4R antagonists of cAMP signaling, primary screen, cell-based, TR-FRET, antagonist arm of biased-ligand search; Melanocortin receptor 4 (Homo sapiens), P32245; MC4R-expressing cells, MTII-stimulated cAMP, LANCE TR-FRET; inhibition, % at 6.5 µM; 0.48% of 360,000 active;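 active = inhibition above its plate's cutoff, the mean of tested wells on that plate plus 3 SD, cut at about 29% in these data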
#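 Test system: U2OS cells stably expressing human melanocortin 4 receptor (MC4R); also added: Melanotan II challenge; compound: 6.5 µM single dose; timing: 30-min compound preincubation, 1-h Melanotan II challenge, 1-h detection, room temperature; signal: Eu-cAMP/anti-cAMP TR-FRET, emission 671 nm; repeats: one well per compound, no replicates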
# MC4R barr conf – MC4R beta-arrestin agonists, retest, confirmation, cell-based, luminescence, U2OS | shares compounds with MC4R ag barr | AID 602192, 2012 | 31% of 2,400 active | U2OS MC4R beta-arrestin recruitment; scaled DMSO 0%, Melanotan II 100% | activation, % at 8.9 µM;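 active = mean activation across replicates above the hit cutoff set in the earlier primary screen, cut at about 8% in these data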
# MOR-DOR barr ag – agonists of MOR-DOR heterodimerization, counter-screen for MC4R biased agonist project, cell-based, luminescence; shares compounds with MC4R ag barr; U2OS PathHunter beta-arrestin, beta-gal luminescence; percent of deltorphin B response, DMSO zero; activation, % at 9.2 µM; 5.8% of 2,400 active; AID 602194, 2012;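 active = mean activation across replicates exceeds the hit threshold derived in the earlier primary screen, cut at about 18% in these data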
# A number is an active result; i = inactive; nt = not tested or not shown.
SMILES,AI-2 QS modul,MC4R ag barr,NTR1 ag,MC4R antag cAMP,MC4R barr conf,MOR-DOR barr ag
COC(=O)C1=C(C)N(Cc2ccccc2)C(=NCc2ccccc2)N[C@H]1c1cccc(F)c1,i,9.6,i,i,11,i
COc1ccc(OC)c(NC(=O)c2cc(-c3cc(C)cc(C)c3O)n[nH]2)c1,i,19.6,i,i,i,i
COc1cccc(/C=N/Nc2nnc3c(n2)[nH]c2ccccc23)c1OC,i,11,i,i,i,i
Nc1ncnc2c1ncn2[C@@H]1O[C@H](CNCC(O)CO)[C@@H](O)[C@H]1O (stereo not given in full),nt,i,i,i,nt,nt
CCC1CN(C(=O)N2CCC(C(=O)NCCc3ccccc3)CC2)c2ccccc2O1 (stereo not given),i,i,i,i,nt,nt
COc1cc(C2(c3ccc(O)c(OC)c3)C(=O)Nc3c(C)cc(Br)cc32)ccc1O,i,i,i,i,nt,nt
CC(C)(C)c1ccccc1NC(=O)Nc1nc(C(N)Cc2ccc(F)cc2)cs1 (stereo not given),nt,10.8,nt,i,i,i
CC(=O)Nc1cc(-c2cccc(N)c2)cn2c(-c3ccccc3)cnc12,nt,12,nt,i,i,i
COc1ccc(CNc2ncnc(N)n2)cc1,i,i,i,i,nt,nt
NC(Cc1ccc(F)cc1)c1csc(Nc2cc(Oc3ccccc3)ncn2)n1 (stereo not given),nt,13,nt,i,14,i
COc1ccc(C(=O)COC(=O)c2c(-c3ccccc3)noc2C)c(OC)c1,i,14,i,i,i,i
CC(C)(C)OC(=O)n1cc(C(=O)c2ccccc2O)cn1,i,i,i,i,nt,nt
COc1ccc(N2CC(O)=C(c3nc(-c4ccc(F)cc4)cs3)C2=N)cc1Cl,i,11.1,i,i,12.7,i
Cc1ccc(NC(=O)C2CCN(S(=O)(=O)c3ccc(Cl)c(C(F)(F)F)c3)CC2)nc1,i,9.9,i,i,i,i
Cc1cc(-n2nnc3ccccc32)nc2ccccc12,i,18.0,i,i,i,i
Cc1ccccc1OCC(=O)NC(=S)Nc1cccc2cc(O)ccc12,i,15.7,i,i,22.6,i
CN=C1SC(CC(=O)Nc2ccccc2F)C(=O)N1C (stereo not given),i,i,i,i,nt,nt
Cc1cc(NC(=O)COc2ccc3oc4ccccc4c3c2)no1,i,10,i,i,i,i
O=C(COc1ccccc1F)NNC(=O)c1cccc(-n2cccc2)c1,i,i,i,i,nt,nt
Cc1ccc(C(=O)CCC(=O)OCC(=O)NNC(=O)c2ccc([N+](=O)[O-])cc2)cc1,nt,i,i,i,nt,nt
CC(C)(C)c1ccc(C(=O)N2CCCC2c2cccs2)cc1 (stereo not given),i,i,i,i,nt,nt
CCCc1ccc(Oc2cc(NN3CCCCC3)c([N+](=O)[O-])cc2[N+](=O)[O-])cc1,i,i,i,i,nt,nt
CC(=O)Nc1cc(-c2ccc(C(=O)NC3CC3)cc2)cn2c(-c3ccc(F)c(Cl)c3)cnc12,nt,i,nt,i,nt,nt
COc1ccc([C@H]2C[C@H](n3cc(-c4ccc(F)cc4)nn3)[C@@H](O)CN2CC2CCCCC2)cc1,nt,i,nt,i,nt,nt
O=C(NC1CCSc2ccccc21)c1ccc(C(F)(F)F)cc1 (stereo not given),i,9.7,i,i,i,i
SMILES,AI-2 QS modul,MC4R ag barr,NTR1 ag,MC4R antag cAMP,MC4R barr conf,MOR-DOR barr ag
C=C(C)COc1ccc(-c2[nH]ncc2Oc2ccc(OC)cc2)c(O)c1,i,i,i,i,nt,nt
O=C(/C=C/c1cc([N+](=O)[O-])ccc1OC(F)F)Nc1cccc(OC(F)F)c1,i,20,i,i,i,i
CN(CC(=O)Nc1cccc(F)c1)C(=O)CCc1nc2sc3c(c2c(=O)[nH]1)CCCC3,i,i,i,i,nt,nt
COc1ccc(-c2sc3ccc(OC)cc3c2-c2ccc(OCCN3CCOCC3)cc2)cc1,nt,i,i,i,nt,nt
COc1ccccc1N1CCN(C(=O)c2cc(S(=O)(=O)N3CCOCC3)ccc2C)CC1,nt,i,i,i,nt,nt
CCc1ccc(/C=N/NC(=O)c2nnn(-c3nonc3N)c2C(C)C)cc1,i,i,i,i,nt,nt
